These results are taken from ChEMBL document CHEMBL4190240, “Conventional and microwave-assisted synthesis of new 1H-benzimidazole-thiazolidinedione derivatives: A potential anticancer scaffold” (Eur J Med Chem, 2017).

In data set [1] the test system is A549. As to the kind of experiment: Induction of apoptosis in human A549 cells assessed as formation of fragmented nuclei at cytotoxic IC50 concentration after 24 hrs by Hoechst 33242-staining based fluorescent microscopy. It counts as functional, cell-based. In short, it runs like this:
(§1)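 A549 cells (5×10^4/well) adhered 24 h on coverslips, exposed 24 h to IC50 concentration, fixed 10 min in 4% paraformaldehyde at 4 °C, stained with Hoechst 33242 (5 µg/mL) 30 min at room temperature. Nuclear morphology examined by fluorescence microscopy (ex 350/em 460 nm, 40x).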

In data set [2] the test system is A549. Put plainly: Induction of apoptosis in human A549 cells assessed as viable cells at cytotoxic IC50 concentration after 24 hrs by Annexin V-FITC/propidium iodide dual staining based flow cytometry (reference value: 84.8%). It counts as functional.
A further data set has as its system HT-1080. As to the kind of experiment: Cytotoxicity against human HT1080 cells assessed as cell growth inhibition after 48 hrs by MTT assay. The settings on record: HT-1080, 48 h. The data set is classed as functional, cell-based.
Data set [3] deals with A549. Put plainly: Induction of apoptosis in human A549 cells assessed as formation of shrinked nuclei at cytotoxic IC50 concentration after 24 hrs by Hoechst 33242-staining based fluorescent microscopy. The data set is classed as functional, cell-based. An outline of the steps: as §1
For data set [4], the system named is A549. As to the kind of experiment: Induction of apoptosis in human A549 cells assessed as late apoptotic cells at cytotoxic IC50 concentration after 24 hrs by Annexin V-FITC/propidium iodide dual staining based flow cytometry (reference value: 1.6%). It counts as functional.
The subject of data set [5] is A549. As to the kind of experiment: Induction of ROS production in human A549 cells at cytotoxic IC50 concentration after 24 hrs by DCFH-DA-dye based fluorescent microscopy. The data set is classed as functional, cell-based.
Another data set has as its system PC-3. As to the kind of experiment: Cytotoxicity against human PC3 cells assessed as cell growth inhibition after 48 hrs by MTT assay. It counts as functional, cell-based. The settings on record: PC-3, 48 h. A general note: Tetrazolium assays rely on reduction of a dye to a coloured formazan, in cell work by metabolically active cells.
The nature of data set [6]: Selectivity index, ratio of IC50 for HEK293T cells to IC50 for human A549 cells. It counts as toxicity. The following applies: HEK293T cells versus A549 cells, read-out: Ratio IC50.
Another data set concerns HeLa. As to the kind of experiment: Cytotoxicity against human HeLa cells assessed as cell growth inhibition after 48 hrs by MTT assay. It counts as functional, cell-based.
The nature of data set [7]: Selectivity index, ratio of IC50 for HEK293T cells to IC50 for human HT1080 cells. The data set is classed as toxicity. The following applies: HEK293T cells versus HT1080 cells, read-out: Ratio IC50.
For data set [8], the system named is A549. As to the kind of experiment: Cytotoxicity against human A549 cells assessed as cell growth inhibition after 48 hrs by MTT assay. The following applies: A549, 48 h. The data set is classed as functional, cell-based.
For data set [9], the system named is A549. Put plainly: Induction of apoptosis in human A549 cells assessed as necrotic cells at cytotoxic IC50 concentration after 24 hrs by Annexin V-FITC/propidium iodide dual staining based flow cytometry (reference value: 3.7%). It counts as functional. On the technique in general: Flow cytometry measures light scatter and fluorescence of single cells or particles in a stream.

The next data set concerns MDA-MB-231. As to the kind of experiment: Cytotoxicity against human MDA-MB-231 cells assessed as cell growth inhibition after 48 hrs by MTT assay. It counts as functional, cell-based. The settings on record: MDA-MB-231, 48 h.
The test system of data set [10] is A549. Put plainly: Antimigratory activity in human A549 cells assessed as reduction in wound healing at cytotoxic IC50 concentration after 24 to 48 hrs by phase contrast microscopy. The data set is classed as functional, cell-based. In short, it runs like this:
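A549 cells (5×10^5/well) grown 24 h to confluent monolayer, scratched with sterile 200 µL pipette tip, washed twice with PBS. Medium with compound at its IC50 added; untreated wells as control. Wound closure photographed by phase contrast microscopy at 0, 24 and 48 h in three or more random fields.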

The test system of data set [11] is A549. Put plainly: Induction of apoptosis in human A549 cells assessed as early apoptotic cells at cytotoxic IC50 concentration after 24 hrs by Annexin V-FITC/propidium iodide dual staining based flow cyclometry (reference value: 9.8%). It counts as functional.
The test system of another data set is HEK-293T. Put plainly: Cytotoxicity against HEK293T cells assessed as cell growth inhibition after 48 hrs by MTT assay. The data set is classed as cell-based. The settings on record: Homo sapiens.
For data set [12], the system named is A549. Put plainly: Induction of apoptosis in human A549 cells assessed as loss of mitochondrial membrane potential at cytotoxic IC50 concentration after 24 hrs by rhodamine-123 dye based spectrofluorometery relative to control. It counts as functional. In short, it runs like this: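 A549 cells (5×10^5 cells/mL) adhered overnight, treated 24 h at IC50 concentration, trypsinised, washed and stained with rhodamine-123 (10 µg/mL) in PBS 30 min at room temperature. After two PBS washes, fluorescence measured by spectrofluorometer versus DMSO control; mean ± SD of three independent experiments.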

Data set [13] is described as follows: Selectivity index, ratio of IC50 for HEK293T cells to IC50 for human HeLa cells. The data set is classed as toxicity. The following applies: HEK293T cells versus HeLa cells, read-out: Ratio IC50.
For data set [14], the system named is A549. Put plainly: Inhibition of filamentous actin polymerization in human A549 cells assessed as reduction in F-actin extension at the periphery at cytotoxic IC50 concentration after 24 hrs by rhodamine-phalloidin/Hoechst 33242 double staining based fluorescent microscopy. It counts as cell-based. In short, it runs like this: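 A549 cells (1×10^6/well) grown on coverslips 24 h, treated 24 h at IC50 concentration, PBS-washed, fixed in 4% paraformaldehyde. Stained with rhodamine-phalloidin for F-actin and Hoechst 33242 for nuclei, mounted in anti-fade, imaged by fluorescence microscopy at 20X; DMSO-treated cells as control.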

The nature of data set [15]: Selectivity index, ratio of IC50 for HEK293T cells to IC50 for human MDA-MB-231 cells. The following applies: HEK293T cells versus MDA-MB-231 cells, read-out: Ratio IC50. It counts as toxicity.
Data set [16] can be described thus: Selectivity index, ratio of IC50 for HEK293T cells to IC50 for human PC3 cells. It counts as toxicity. The following applies: HEK293T cells versus PC3 cells, read-out: Ratio IC50.

Active and inactive are the calls of the source. The rule behind the calls is not given here.

The IC50 is the midpoint of a concentration-inhibition curve. As for `COc1ccc(-c2nc3cc(/C=C4\SC(=O)N(Cc5cc(OC)c(OC)c(OC)c5)C4=O)ccc3[nH]2)cc1OC`, the outcome in the data set with A549 [1], in the data set on A549 [3], in the data set on A549 [5] and in the data set with A549 [10] was Active. Also, the Activity in the data set with A549 [2] was found to be 63.5%; with A549 [4], 8.7%; with A549 [9] it was 2.7%; in the data set on A549 [11], 25.1%; in the data set on A549 [12] it was 31.6%. In addition, the concentration for half-maximal inhibition (IC50) in the data set on HT-1080 was 0.27 µM; in the data set with PC-3, above 50 µM; with HeLa it was 0.32 µM; in the data set on A549 [8] it was 0.13 µM; with MDA-MB-231, 29.1 µM; in the data set on HEK-293T, 6.76 µM. Also, the selectivity ratio in [6] worked out at 52; in data set [7], 25.3; in data set [13] it was 21.1. In addition, the inhibition result in the data set on A549 [14] is “Active”.

Take `COc1cc(-c2nc3cc(/C=C4\SC(=O)N(Cc5cc(OC)c(OC)c(OC)c5)C4=O)ccc3[nH]2)ccc1OCC(C)C`: the result in the data set on A549 [1], in the data set with A549 [3], in the data set on A549 [5] and in the data set with A549 [10] was Active. Also, the selectivity ratio in [15] came to 1.5; in [6], 69.3; in [7] it was 41.6; in data set [16] it was 60.5; in data set [13] it was 26.6. Besides, the Activity in the data set on A549 [2] amounted to 66.1%; in the data set on A549 [4] it was 8.3%; in the data set with A549 [9], 3.7%; in the data set with A549 [11], 21.9%; in the data set on A549 [12] it was 37.3%. Moreover, the concentration for half-maximal inhibition (IC50) with HT-1080 is 0.16 µM; in the data set with PC-3 it was 0.11 µM; in the data set with HeLa, 0.25 µM; in the data set on A549 [8], 0.096 µM; in the data set with MDA-MB-231 it was 4.37 µM; in the data set on HEK-293T it was 6.65 µM. For the same molecule, in the data set on A549 [14], the inhibition entry was “Active”.
